C2C12 statin: suppressors of simvastatin-induced myotoxicity in C2C12 myotubes; ATP luminescence, 48 h; scaled: DMSO 0, geranylgeraniol control 100; actives 0.78% (n = 330,000); rescue of ATP level, % at 7.49 µM;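 active = mean ATP rescue above about 67%, or every replicate alone reaching that limit, limit read from the data, passing the limit was not always enough; inconclusive = no clear call, values can overlap the other calls; inactive = mean under the limit and some replicate under it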;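 also: myotubes were challenged with 10 µM simvastatin during compound exposure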
S100A4 MyoIIA: S100A4-myosin IIA interaction inhibition. S100A4/TAMRA-MyoIIA peptide fluorescence polarization. inhibition, % at 10.7 µM. actives 0.14% (n = 360,000);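 active = mean inhibition of at least 70% across replicates, with every replicate also reaching that level; inconclusive = mean inhibition reaches 70% but some replicates fall short; inactive = mean inhibition below 70%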
Target sequence (P26447 whole entry, looked up): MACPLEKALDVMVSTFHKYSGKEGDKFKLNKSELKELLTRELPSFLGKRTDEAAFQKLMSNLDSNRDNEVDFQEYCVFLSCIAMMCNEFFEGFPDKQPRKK
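System – human S100A4 monomer protein, biochemical binding assay · Buffer or medium – Calcium-containing HEPES buffer, pH 7.2 · Timing – 5 min between mix addition and reading · Also added – TAMRA-labelled myosin IIA heavy-chain peptide probe, 5 nM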
SIRT5 block: inhibitors of human sirtuin-5 desuccinylase | Q9NXA8 | Purified SirT5, succinyl-peptide AMC, trypsin-coupled fluorescence | inhibition, % at 15 µM | actives 1.1% (n = 330,000) | AID 652115; in the data active = inhibition above about 15%; inconclusive = no clear call, values can overlap the other calls
Target sequence (Q9NXA8 whole entry, looked up): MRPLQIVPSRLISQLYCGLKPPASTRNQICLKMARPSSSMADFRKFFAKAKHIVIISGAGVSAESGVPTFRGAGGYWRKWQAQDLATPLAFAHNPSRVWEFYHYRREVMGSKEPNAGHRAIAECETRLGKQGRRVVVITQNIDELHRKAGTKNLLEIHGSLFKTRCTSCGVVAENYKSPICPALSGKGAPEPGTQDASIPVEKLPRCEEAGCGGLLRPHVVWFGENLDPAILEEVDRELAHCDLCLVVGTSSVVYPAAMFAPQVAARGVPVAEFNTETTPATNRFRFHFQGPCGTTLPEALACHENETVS
rRNA inh HTS: selective bacterial rRNA inhibition in E. coli. GFP signal change (wild-type ribosome), % (no concentration beside the values). actives 1.6% (n = 350,000). E. coli WT GFP vs humanized-ribosome RFP mutants, fluorescence, 24 h; stronger effect = lower value; DMSO median 0, no signal -100;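 active = significant combined selectivity score with lowered wild-type GFP, culture density cut under 30%, mutant RFP and density less affected; inactive = any of these conditions unmet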
Cneo AK release: causes C. neoformans cell lysis; lysis activity, % at 15 µM; adenylate kinase release luminescence, 4 h; normalised: neutral wells 0, clomiphene wells 100; actives 0.2% (n = 360,000);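 active = mean lysis activity across replicates of at least 80%, whatever share of replicates individually reach that level; inactive = mean lysis activity below 80%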
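Test system: log-phase Cryptococcus neoformans yeast cells. Input: 5 × 10^6 yeast cells/mL. Medium: fresh YPD growth medium. Doses: single dose. Incubation: static 4 h at 37 °C with compound, 1 h detection. Measured by: luminescent adenylate kinase detection reagent. Read-out: signal increase indicating cell lysis. Benchmarks: Clomiphene.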
PGC1a acetyl inh: modulators of PGC1a acetylation; actives 0.17% (n = 350,000); U2OS PGC1a acetylation, AlphaScreen anti-acetyl-lysine; with virally co-expressed GCN5 acetyltransferase; inhibition, % at 15.6 µM;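 active = every replicate shows inhibition of at least 40%; inconclusive = mean inhibition at least 40% but some replicate below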;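 also: 0% = neutral control wells and 100% = positive control wells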
HepG2 cytotox: kills or reduces viability of HepG2 cells. shares compounds with rRNA inh HTS. ATP luminescence, 72 h. activity change, negative = cytotoxicity, unspecified at 26 µM. 30 tested, under 10 active;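 active = compounds whose fitted half-maximal signal-loss concentration is at most twice their highest valid dose; inconclusive = flat curve with 30 to 70% signal loss, or poor fit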
AID977621: growth inhibition of wild-type GFP E. coli, dose response, H69 mutant RFP, cherry-pick. shares compounds with rRNA inh HTS. E. coli wild-type GFP strain growth, fluorescence, 24 h. activity change, negative = inhibition at 50 µM. 1,900 tested, under 10 active. AID 977621;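 active = Wild-type ribosome reporter drop at least double the humanized mutant ribosome reporter drop, growth loss under a set limit; inconclusive = no clear call, values can overlap the other calls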;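 also: wild-type GFP and H69 mutant RFP strains grown together 50/50 in each well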
AID977628: E. coli growth inhibition, wild-type GFP versus h24 humanized RFP strain, dose response, h24 mutant RFP vs wild-type GFP, cherry-pick. shares compounds with rRNA inh HTS. E. coli WT GFP strain growth, fluorescence, 24 h. activity change, negative = inhibition at 50 µM. 1,900 tested, under 10 active. AID 977628;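 active = compound lowering the normal-ribosome reporter at least twice as much as the humanized-ribosome reporter, growth loss under a set limit; inconclusive = no clear call, values can overlap the other calls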;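 also: wild-type GFP and h24 humanized RFP strains co-cultured 1 to 1 per well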
* hit, by the source's call. The list is not random: actives were taken first. Their share in the collection is about 3%.

What do the screens show for `Cc1cc(Cl)ccc1OCCCC(=O)OCC(N)=O`?
C2C12 statin: 4; S100A4 MyoIIA: 5; SIRT5 block: -3; rRNA inh HTS: -18*; Cneo AK release: -4; PGC1a acetyl inh: 12; AID977621: -20; AID977628: inconclusive

Results for O=[N+]([O-])c1ccc2[nH]c(O)c(N=Nc3ccc(F)cc3)c2c1 ?
C2C12 statin: 5; S100A4 MyoIIA: 3; SIRT5 block: -1; rRNA inh HTS: 2; Cneo AK release: 6

How did COc1ccc(OC)c(NC(=O)c2c3c(nc4ccccc24)CCC3)c1 do in these assays?
S100A4 MyoIIA: -4; SIRT5 block: 7; rRNA inh HTS: -22*; Cneo AK release: 5; PGC1a acetyl inh: -5; AID977628: inconclusive

What do the screens show for `Cc1cc(N2C(=O)C(O)=C(C(=O)c3cccs3)C2c2ccccc2)no1` (stereo not drawn)?
C2C12 statin: 4; Cneo AK release: -1; PGC1a acetyl inh: -15

Results for O=C1OCCC1Sc1nc2ccccc2c(=O)n1Cc1ccccc1 (stereo not drawn) ?
S100A4 MyoIIA: -24; SIRT5 block: -3; rRNA inh HTS: -21*; AID977628: -15

Results for CO[C@@H]1CN(C)C(=O)c2cc(NC(=O)c3ccccc3F)ccc2OC[C@H](C)N(C(=O)c2ccccc2F)C[C@@H]1C ?
C2C12 statin: 0; S100A4 MyoIIA: -8; SIRT5 block: -1; rRNA inh HTS: -1; Cneo AK release: -8; PGC1a acetyl inh: 0

How did Cc1c(NC(=O)Cc2cccs2)cccc1[N+](=O)[O-] do in these assays?
S100A4 MyoIIA: 3; SIRT5 block: -7; rRNA inh HTS: 19; PGC1a acetyl inh: 8

Results for O=C(C[C@@H]1CC[C@@H]2[C@H](COC[C@H](O)CN2Cc2cccc(Cl)c2)O1)NCC1CCCCC1 ?
C2C12 statin: 27; S100A4 MyoIIA: 12; SIRT5 block: 5; rRNA inh HTS: -33; Cneo AK release: 1; PGC1a acetyl inh: -8

What do the screens show for `C[C@H]1CN([C@@H](C)CO)C(=O)c2cccc(NS(=O)(=O)c3cccs3)c2O[C@@H]1CN(C)C(=O)NC1CCCCC1`?
C2C12 statin: -9; S100A4 MyoIIA: 5; SIRT5 block: -2; rRNA inh HTS: 1; Cneo AK release: -4; PGC1a acetyl inh: -3

Results for CC(NC(=O)c1c(N)[nH]c(C(=O)c2ccccc2)c1-c1ccccc1Br)c1cccc2ccccc12 (stereo not drawn) ?
S100A4 MyoIIA: -6; SIRT5 block: 0; rRNA inh HTS: -26*; AID977621: 4.6; AID977628: -3

How did Cc1noc(C)c1NC(=O)N[C@@H]1CC[C@H](CCNC(=O)C2CC2)O[C@@H]1CO do in these assays?
C2C12 statin: 2; S100A4 MyoIIA: -24; SIRT5 block: 1; rRNA inh HTS: 3; Cneo AK release: -2; PGC1a acetyl inh: 6

How did Cc1ccc(C(O)Cn2cc([N+](=O)[O-])nc2C)cc1 (stereo not drawn) do in these assays?
C2C12 statin: -1; S100A4 MyoIIA: 0; SIRT5 block: -2; rRNA inh HTS: -1; Cneo AK release: -4; PGC1a acetyl inh: -3

Results for CCN(CC)C(=O)c1ccc(COc2ccccc2Cl)o1 ?
S100A4 MyoIIA: 4; SIRT5 block: -3; rRNA inh HTS: -20*; AID977621: 1.5; AID977628: -6.9

How did C/C=C/c1ccc2c(c1)O[C@H](CN(C)C(=O)Cc1cccnc1)[C@@H](C)CN([C@@H](C)CO)S2(=O)=O do in these assays?
C2C12 statin: 11; S100A4 MyoIIA: 2; SIRT5 block: 2; rRNA inh HTS: 4; Cneo AK release: 1; PGC1a acetyl inh: 4

What do the screens show for `COC(=O)C1CCN(C(=O)c2ccc(OC)c(S(=O)(=O)N3CCCc4ccccc43)c2)CC1`?
C2C12 statin: 4; S100A4 MyoIIA: -3; rRNA inh HTS: -14*; Cneo AK release: 0; PGC1a acetyl inh: 2; AID977621: -8.4; AID977628: inconclusive

Results for COC(=O)c1sccc1NC(=O)Cn1nnc(-c2ccccc2C)n1 ?
S100A4 MyoIIA: -3; SIRT5 block: -1; rRNA inh HTS: -30*; PGC1a acetyl inh: -1; AID977621: -12

How did CSc1nc(SCCN(C)C)c2c3c(sc2n1)COC(C)(C)C3 do in these assays?
S100A4 MyoIIA: -2; SIRT5 block: -3; rRNA inh HTS: -23*; AID977628: 2.5

What do the screens show for `O=[N+]([O-])c1cc(/C=N/O)ccc1SCc1ccccc1`?
C2C12 statin: 2; Cneo AK release: 0

What do the screens show for `CC(=O)Nc1ccc(NS(=O)(=O)c2ccc(Cl)s2)cc1`?
S100A4 MyoIIA: 32; SIRT5 block: -1; rRNA inh HTS: -20*; AID977628: inconclusive

What do the screens show for `COC(=O)c1ccc2nc(-c3cccc(Br)c3)c(Cc3ccsc3)n2c1`?
C2C12 statin: -19; S100A4 MyoIIA: -1; SIRT5 block: -2; rRNA inh HTS: -34*; Cneo AK release: 0; PGC1a acetyl inh: 13; AID977621: inconclusive

Results for CO[C@@H]1CN(C)C(=O)c2ccc(NC(=O)C3CCCCC3)cc2OC[C@@H](C)N(Cc2cccnc2)C[C@H]1C ?
C2C12 statin: 8; S100A4 MyoIIA: 3; SIRT5 block: 6; rRNA inh HTS: -2; Cneo AK release: -3; PGC1a acetyl inh: 0

What do the screens show for `COc1cc2cc(C(=O)Nc3ccc4c(c3)OCCO4)[nH]c2cc1OC`?
C2C12 statin: -10; S100A4 MyoIIA: 2; SIRT5 block: 2; rRNA inh HTS: -21*; Cneo AK release: -5; PGC1a acetyl inh: 3; AID977621: -3.5; AID977628: -11

How did COc1cccc(C(=O)Nc2cc(C)nn2-c2ccccc2)c1OC do in these assays?
C2C12 statin: 3; S100A4 MyoIIA: -1; SIRT5 block: -2; rRNA inh HTS: -34*; Cneo AK release: -2; PGC1a acetyl inh: -1; HepG2 cytotox: 14
